Results reported in ChEMBL document CHEMBL4513216, “Probing the Open Global Health Chemical Diversity Library for Multistage-Active Starting Points for Next-Generation Antimalarials” (ACS Infect Dis, 2020).

Assay: Toxicity liver stage against HepG2, at 10uM
Format: cell-based
Set-up: test concentration 10 uM, cell line HepG2-A16-CD81EGFP
Conditions: human, HepG2-A16-CD81EGFP cells; read-out: INHIBITION
How it was run: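 Uninfected HepG2-A16-CD81EGFP cells, 3 × 10^3 per well, 1536-well, plated on prespotted compound at 10 μM final, parasite-free screening media added to match infected plates; puromycin 10 μM positive, DMSO 0.5% negative; run in parallel with 48 h PbLuc assay at 37 °C, 5% CO2; viability by CellTiter-Glo luminescence, normalized to controls.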

SMILES | cytotoxicity at 10 µM [%]
CN(Cc1ccccc1)C(=O)[C@@H]1Cc2[nH]cnc2CN1C | -3.92
COc1cccc(CNC[C@H]2COCc3nc4cccnc4n32)n1 | -1.57
O=C(c1ccccn1)N1C[C@@H]2OCC(=O)N(CC3CCCCC3)[C@@H]2C1 | -2.86
COCC(=O)N1CCN2C(=O)OC[C@H]2C1 | 1.82
CCc1nc(-c2ccc(NC(=O)N3CCCC3)cc2)no1 | 5.03
COCCn1ccc(=O)c(OCC(=O)Nc2ccc(Br)cc2)c1C | 0.185
Cc1cccc(S(=O)(=O)NCC2CCN(c3cnccn3)CC2)c1 | 7.99
O=C(c1nnn(-c2ccc(C(F)(F)F)cc2)n1)N1CCC(O)CC1 | -4.52
O=C1CN(C(=O)c2nnn(-c3ccc(C(F)(F)F)cc3)n2)CCN1 | -2.77
O=C(c1ccc[nH]1)N1Cc2nccn2CC(Cn2ncccc2=O)C1 (configuration not stated) | 3.66
Cc1nc(Nc2ccc(Cl)cn2)sc1C(=O)NC(C)C | 14
NC(=O)c1nc(COc2ccc3c(c2)OCO3)no1 | 8.55
COCCn1ccc(=O)c(OCC(=O)Nc2ccccc2)c1C | 3.72
CCOC(=O)C1CCN(c2nccc(-n3nc(C)cc3C)n2)CC1 | -8.99
COC(=O)CCn1ccc(=O)c2cc(OC)ccc21 | 3.88
NC(=O)C1CCN(C(=O)NC(Cc2ccccc2)C(F)(F)F)CC1 (configuration not stated) | -7.72
Cc1nc(C(NC(=O)CN(C)C(C)C)c2ccccc2F)no1 (configuration not stated) | -2.64
CN(Cc1cc(Br)cn1C)C(=O)Cc1cccnc1 | -4.18
CC(C)C(C)N(C)Cc1nnc(-c2ccc(Br)s2)o1 (configuration not stated) | -1.65
COc1cc2nc(C)sc2cc1NC(=O)CN(C)C(C)C | -3.93
Cc1ccc(C(NC(=O)CCNC(=O)c2ccoc2)C(F)(F)F)cc1 (configuration not stated) | 9.49
Cc1nn(-c2ccccc2)c(C)c1CC(=O)NC1CC(=O)N(C)C1 (configuration not stated) | 6.08
COc1ccc(C)cc1CN1CCN(Cc2nccn2C)C(C)C1 (configuration not stated) | 1.43

SMILES | cytotoxicity at 10 µM [%]
COc1cc(CNC2CCCN(c3cccnn3)C2)cc2c1OCO2 (configuration not stated) | -2.22
CNC(=O)CN(C)C1CCN(c2ccc(Cl)cc2)CC1 | -1.15
CCOc1ccc(CNC(C)c2c(C)nn(C)c2C)cc1 (configuration not stated) | -0.00326
Cc1cccc(N(CC(=O)N2CCCCC2)C(=O)C2CCCO2)c1 (configuration not stated) | -1.52
CCN(CC1CCOC1)C(=O)c1nc(-c2ccco2)sc1C (configuration not stated) | -0.238
Cc1sc(-c2ccco2)nc1C(=O)NCC1CCOC1 (configuration not stated) | -6.71
CNS(=O)(=O)Cc1ccccc1CNc1ccc(C#N)cn1 | -6.45
O=C(CS(=O)(=O)c1ccc(Cl)cc1)NC1CCCc2ccccc21 (configuration not stated) | 1.03
Cc1cc(NCc2csc(-c3ccsc3)n2)no1 | -0.912
COc1ccccc1CN1CCN(CCN2CCOC2=O)CC1 | -11.2
CCNS(=O)(=O)C1CCN(C(=O)c2ccc(F)cc2)C1 (configuration not stated) | 7.98
Cc1ncccc1CNc1ccc(OCCO)nc1 | -1.78
Cc1cnn(CC2CCCN2Cc2cc(=O)n3c(C)csc3n2)c1 (configuration not stated) | -2.11
CCC(CC)N(C)S(=O)(=O)c1ccc(CCNC(C)=O)s1 | -3.45
CCn1nc2c(cc1=O)CN(CC(=O)Nc1cc(C(C)C)no1)CC2 | -5.46
CCN(CC)C(=O)c1cc(-c2cccc(Cl)c2)no1 | -8.79
c1cc(CNc2nnc(Cc3ccsc3)o2)cs1 | 0.369
COCc1noc(-c2nn(-c3ccc(F)c(F)c3)c3c2CCC3)n1 | -2.75
Cn1ccnc1-c1noc(NCc2ccc(Cl)cc2)n1 | -9.46
CN(Cc1nccn1C)C(=O)C1COCC(=O)N1Cc1ccccc1 (configuration not stated) | 1.01
CC(C)Cn1ncc2cc(C(=O)N(C)Cc3cccc(O)c3)cnc21 | -4.67
CS(=O)(=O)c1cccc(S(=O)(=O)NCCCN2CCNC(=O)C2)c1 | -5.87
Cc1csc(NC(=O)C2(C)CCCO2)n1 (configuration not stated) | -2.54

SMILES | cytotoxicity at 10 µM [%]
O=C1NC(c2cnc(C3CCC3)s2)Nc2ccccc21 (configuration not stated) | -3.95
CNC(=O)NC(=O)COc1c(C(C)=O)ccc(Cl)c1Cl | 26.6
CCn1ccnc1SCCn1cnc2ccsc2c1=O | -2.9
Cc1ccc(C(=O)Nc2ccc(N3CCCC3)cn2)cc1C | 26.9
Cc1ccc(CNc2cnn(CC(F)F)c2)cc1C | -0.71
O=C(Nc1ccccn1)C1CC(=O)N(Cc2ccccn2)C1 (configuration not stated) | 2.84
CCNc1nc(-c2cccnc2)c(-c2ccnc(NCCO)n2)s1 | -13.7
NC(=O)c1cc2c(nc1CC1CCCCO1)CCC2 (configuration not stated) | -5.4
Cc1occc1C(=O)Nc1ccc(C(=O)NC[C@H]2CCCN2)cc1 | -10.6
O=C(CN1CCOCC1)N1CCC(c2cc(N3CCCC3)ncn2)CC1 | 3.6
O=C(Nc1nncs1)N1CCCN(C2CCCC2)CC1 | -4.31
C[C@@H]1CN(C2(C(=O)N(C)C)Cc3ccccc3C2)C[C@H](C)O1 | -5.19
O=C(c1cc(-c2ccco2)nc2c(Cl)cccc12)N1CCS(=O)(=O)CC1 | -1.99
Cc1cc(N2Cc3cnn(CCO)c3C2)nc(-c2ccccc2)n1 | -156
Cc1ccccc1CN1CCC(CNC(=O)Cn2cncn2)CC1 | 3.83
O=C1O[C@@H]2CN(Cc3ccccc3F)C[C@@H]2N1CCCN1CCOCC1 | -4.73
COc1ccccc1Oc1ncccc1CNC(=O)[C@H](N)CC(C)(C)C | -1.73
CCC(CO)N(Cc1ccccc1C)Cc1ccccc1C(=O)O (configuration not stated) | -6.32
COCC(c1ccccn1)N(C)C(=O)c1cc(-c2ccc(O)cc2)n[nH]1 (configuration not stated) | -4.07
CSCCCN1CCC(c2nnc(Cn3ccnc3)n2C2CC2)CC1 | 0.872
O=C(Nc1cnn(CC(=O)N2CCCCO2)c1)c1ccccn1 | -0.0294
CC(=O)NC1CCN(C(=O)c2cnc(COc3ccccc3)nc2O)C1 (configuration not stated) | -5.3
COc1ccc(CCNC(=O)CN2CCOCS2(=O)=O)cc1 | -2.64

SMILES | cytotoxicity at 10 µM [%]
CCc1nc(C)c(CN2CCCC(c3nn(C)c(=O)n3CC)C2)[nH]1 (configuration not stated) | -7.77
Cc1ccnn1CC(=O)N1CCCN(C2Cc3ccccc3C2)CC1 | -120
CN1CCN(S(=O)(=O)N2CCCCC2CCc2ccc(O)cc2)CC1 (configuration not stated) | -1.94
Cc1nc(N)cc(NCc2csc(N(C)C)n2)n1 | -5.2
CCCSc1ccccc1NC(=O)N1CCN(C(=O)c2ccc[nH]2)CC1 | 3.99
CC(C)n1cnnc1CN(C)Cc1ccc(CN(C)S(C)(=O)=O)o1 | -1.31
Cc1ccc2c(c1)c(CNC(=O)C1CCN(CC(N)=O)CC1)nn2C | -3.17
CCc1ccc2nc(C)cc(C(=O)NC[C@@H]3CCNC[C@H]3O)c2c1 | -3
CCC1(CO)CCCN(Cc2nccn2Cc2ccccc2)C1 (configuration not stated) | -7.35
CN(Cc1ccco1)C(=O)[C@@]12CNC[C@@H]1CN(C1CCCC1)C2 | 3.75
O=C(CCCN1CCCCC1)N1CCN(C(=O)c2ccc[nH]2)CC1 | 57.8
O=C1OCCN1C1CCN(Cc2cc3n(n2)CCCNC3)CC1 | 12.7
COc1ccccc1[C@@H]1CN(Cc2cnn(C)c2C)C[C@H]1C(=O)O | -3.53
CN(C)c1cc(N(C)Cc2cc(C(C)(C)C)n[nH]2)ncn1 | -0.629
Cc1cnc(CNCc2cnc(-c3ccccc3C)s2)cn1 | -0.37
COc1ncccc1-c1nc(-c2ccccn2)nn1C1CCS(=O)(=O)C1 (configuration not stated) | -6.1
CCCn1ncc(C(=O)N(CCOC)Cc2c(C)nn(CC)c2C)c1C | -4.97
Cc1cccc(C)c1Oc1ncccc1CNC(=O)C1(C)CCCNC1 (configuration not stated) | 0.687
O=C(Nc1cccc(-c2cscn2)c1)N1CCC2(CC1)CC(O)CO2 (configuration not stated) | -3.13
CCc1ccc2nc(C)cc(C(=O)N[C@@H]3CCCNC3)c2c1 | -5.09
O=C(NC1CC(=O)N(C2Cc3ccccc3C2)C1)c1cnccn1 (configuration not stated) | 0.661
CCN(CC)S(=O)(=O)N(C)Cc1ccc2c(c1)OCCO2 | -7.85
Cc1ccc(C(=O)NCc2cccnc2N(C)C)s1 | -2.12

SMILES | cytotoxicity at 10 µM [%]
O=C(CS(=O)(=O)Cc1ccc(F)cc1)NC1CCCCNC1=O (configuration not stated) | -0.252
Cc1ccc(-c2nc(C(=O)N3CCCC(C(N)=O)C3)cs2)c(C)c1 (configuration not stated) | -2.9
COc1c(CNCCNC(=O)c2ccc(C)cc2)c(C(C)C)nn1C | -0.945
Cc1ccc(C)c(OCCC(=O)N2CCCN(CC(N)=O)CC2)c1 | -8.54
CCN(CC1CCCO1)C(=O)Nc1ccc(OC)c(C)c1 (configuration not stated) | -12.9
C1CCCN(C2CCCN(Cc3noc(C4CC4)n3)C2)CC1 (configuration not stated) | -8.84
CCc1nc(CN(C)C2CCN(CCc3cccs3)C2)no1 (configuration not stated) | -8.7
COCCc1noc(CN2CCOC(Cn3cc(C)cn3)C2)n1 (configuration not stated) | -4.18
COc1ccccc1C(=O)N(C)Cc1nnc2ccccn12 | -2.45
CCc1nc(C2CCCN(C(=O)NC3CC3)C2)no1 (configuration not stated) | -15.3
O=C(NCc1cccc(N2CCCCC2=O)c1)[C@@H](O)c1ccccc1 | -8.31
Cc1cnn(CC2CCCN2C(=O)c2cn(-c3ccccc3)nc2C)c1 (configuration not stated) | -9.39
O=C(N[C@H]1CN[C@H]2CCCO[C@H]21)c1ccno1 | -6.92
COc1cccc(CC(=O)N2CCN(C)c3ncccc3C2)c1 | 2.33
CCN1CCN(C)C2(CCN(Cc3ccc(C)o3)CC2)C1=O | -7.1
C[C@H]1CN(C(=O)c2ccoc2)C[C@@]12CCN(CCN(C)C)C2=O | -1.77
O=C(C[C@@H]1COC[C@H]2CN(C(=O)c3cccnc3)C[C@@H]12)N1CCOCC1 | -105
Cn1c2c(ccc1=O)CCN(Cc1ccoc1)CC2 | -153
CSCC(=O)N1C[C@@H]2CC[C@H]1CN(Cc1ccccc1)C2 | -14.9
Cc1cccc(CN2C[C@H]3CC[C@@H](C2)N(Cc2c(C)noc2C)C3=O)n1 | 0.296
